Data set [1] addresses T1, Protein cereblon/Indoleamine 2,3-dioxygenase 1 (Homo sapiens, UniProt P14902+Q96SW2). Kind of data set: PROTAC activity at CRBN/IDO1 in human U87 cells assessed as induction of IDO1 degradation by measuring remaining activity at 0.1 uM pretreated with IFN-gamma for 24 hrs followed by compound addition and measured after 24 hrs by Western blotting analysis (reference value: 100%). Format: cell-based. The procedure, abridged:
(§1)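 U87 cells given an extended dose range of PROTAC for 24 h, then Western blot for IDO1. IFNγ-induced IDO1 levels normalised to untreated samples. n = 3 independent experiments; mean ± SEM.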
(In general: A western blot detects proteins with antibodies after separation by electrophoresis.)
Target sequence in this assay (P14902 whole entry, looked up): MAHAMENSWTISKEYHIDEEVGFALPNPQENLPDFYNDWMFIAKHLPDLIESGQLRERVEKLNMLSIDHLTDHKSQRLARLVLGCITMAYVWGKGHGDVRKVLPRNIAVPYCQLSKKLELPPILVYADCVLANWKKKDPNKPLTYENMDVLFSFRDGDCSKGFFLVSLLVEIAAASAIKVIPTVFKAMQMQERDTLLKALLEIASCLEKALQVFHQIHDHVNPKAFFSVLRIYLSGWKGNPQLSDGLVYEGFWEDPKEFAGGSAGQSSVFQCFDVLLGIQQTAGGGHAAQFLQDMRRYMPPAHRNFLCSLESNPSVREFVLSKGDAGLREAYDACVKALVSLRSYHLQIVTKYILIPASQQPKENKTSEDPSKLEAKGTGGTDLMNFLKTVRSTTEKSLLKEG
Target sequence in this assay (Q96SW2 whole entry, looked up): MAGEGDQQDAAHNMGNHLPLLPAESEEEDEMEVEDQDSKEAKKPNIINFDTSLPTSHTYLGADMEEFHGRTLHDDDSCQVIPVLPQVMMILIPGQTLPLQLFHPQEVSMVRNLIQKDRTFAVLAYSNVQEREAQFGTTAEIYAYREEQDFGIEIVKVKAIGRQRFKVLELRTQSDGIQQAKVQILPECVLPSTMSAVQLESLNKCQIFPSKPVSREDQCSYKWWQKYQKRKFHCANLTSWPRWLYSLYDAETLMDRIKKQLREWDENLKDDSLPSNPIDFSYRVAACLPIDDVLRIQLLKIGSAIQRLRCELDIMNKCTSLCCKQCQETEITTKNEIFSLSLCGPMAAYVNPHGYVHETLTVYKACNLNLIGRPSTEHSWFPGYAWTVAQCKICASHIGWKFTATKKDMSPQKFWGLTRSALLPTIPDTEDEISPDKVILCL

The subject of data set [2] is Kelly. The data set is described as follows: Downregulation of EPHX2 protein level in human Kelly cells at 1 uM incubated for 24 hrs by proteomics analysis. The format is functional, cell-based.
Data set [3] concerns the target T1, Protein cereblon/Indoleamine 2,3-dioxygenase 1. The data set is described as follows: PROTAC activity at CRBN/IDO1 in human SK-OV-3 cells assessed as induction of IDO1 degradation pretreated with IFN-gamma for 24 hrs followed by compound addition and measured after 24 hrs by Western blotting analysis. Format: cell-based. The note with it: dose 50-100 nM. The procedure, abridged:
(§2)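 Cells had IDO1 induced with IFNγ, then were treated at the indicated concentrations for 24 h. Lines: PDX-6 and PDX-38 adult GBM PDX cells, U87 overexpressing GFP-fused IDO1, PC-3, KNS42, MDA-MB-231, SW-1990 and SKOV-3. Lysates probed for IDO1 and GAPDH by Western blot; representative of 3 separate replicates.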
Target sequence in this assay (P14902 whole entry, looked up): as the sequence (P14902 whole entry, looked up) above
Target sequence in this assay (Q96SW2 whole entry, looked up): as the sequence (Q96SW2 whole entry, looked up) above

For data set [4] the target is unchanged. The data set is described as follows: PROTAC activity at CRBN/IDO1 in human U87 cells assessed as induction of IDO1 degradation by measuring remaining activity at 25 nM pretreated with IFN-gamma for 24 hrs followed by compound addition and measured after 24 hrs by Western blotting analysis (reference value: 100%). The format is cell-based.
Target sequence in this assay (P14902 whole entry, looked up): as the sequence (P14902 whole entry, looked up) above
Target sequence in this assay (Q96SW2 whole entry, looked up): as the sequence (Q96SW2 whole entry, looked up) above
Data set [5] has the same target. Kind of data set: PROTAC activity at CRBN/IDO1 in human SW1990 cells assessed as induction of IDO1 degradation pretreated with IFN-gamma for 24 hrs followed by compound addition and measured after 24 hrs by Western blotting analysis. The format is cell-based. As to conditions: dose 50-100 nM. The method, boiled down: as §2
Target sequence in this assay (P14902 whole entry, looked up): as the sequence (P14902 whole entry, looked up) above
Target sequence in this assay (Q96SW2 whole entry, looked up): as the sequence (Q96SW2 whole entry, looked up) above
For data set [6] the target is unchanged. The data set is described as follows: PROTAC activity at CRBN/IDO1 in human U87 cells assessed as induction of IDO1 degradation by measuring remaining activity at 50 nM pretreated with IFN-gamma for 24 hrs followed by compound addition and measured after 24 hrs by Western blotting analysis (reference value: 100%). Format: cell-based.
Target sequence in this assay (P14902 whole entry, looked up): as the sequence (P14902 whole entry, looked up) above
Target sequence in this assay (Q96SW2 whole entry, looked up): as the sequence (Q96SW2 whole entry, looked up) above
The target is the same in data set [7]. Kind of data set: PROTAC activity at CRBN/IDO1 in human PDX-6 cells assessed as induction of IDO1 degradation pretreated with IFN-gamma for 24 hrs followed by compound addition and measured after 24 hrs by Western blotting analysis. The note with it: dose 50-100 nM. The format is cell-based. The method, boiled down:
as §2
Target sequence in this assay (P14902 whole entry, looked up): as the sequence (P14902 whole entry, looked up) above
Target sequence in this assay (Q96SW2 whole entry, looked up): as the sequence (Q96SW2 whole entry, looked up) above

Data set [8] shares this target. The data set is described as follows: PROTAC activity at CRBN/IDO1 in human U87 cells assessed as induction of IDO1 degradation by measuring maximum efficacy at 100 nM pretreated with IFN-gamma for 24 hrs followed by compound addition and measured after 24 hrs by Western blotting analysis relative to control. Format: cell-based. The method, boiled down: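 IDO1 in U87 cells induced with 50 ng/mL human IFN-γ, then compound given across an extended dose range for 24 h. IDO1 and GAPDH read by Western blot; IDO1 levels normalized to untreated; DC50 from n = 3 independent experiments.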

For data set [9] the target is unchanged. Kind of data set: PROTAC activity at CRBN/IDO1 in human PDX-38 cells assessed as induction of IDO1 degradation pretreated with IFN-gamma for 24 hrs followed by compound addition and measured after 24 hrs by Western blotting analysis. Format: cell-based. As to conditions: dose 50-100 nM. The method, boiled down:
as §2

For data set [10] the target is unchanged. Kind of data set: PROTAC activity at CRBN/IDO1 in human U87 cells assessed as induction of IDO1 degradation by measuring remaining activity at 0.03 uM pretreated with IFN-gamma for 24 hrs followed by compound addition and measured after 24 hrs by Western blotting analysis (reference value: 100%). Format: cell-based. The method, boiled down: as §1
Data set [11] shares this target. Kind of data set: PROTAC activity at CRBN/IDO1 in human KNS-42 cells assessed as induction of IDO1 degradation pretreated with IFN-gamma for 24 hrs followed by compound addition and measured after 24 hrs by Western blotting analysis. Format: cell-based. The note with it: dose 50-100 nM. The procedure, abridged:
as §2

For data set [12] the target is unchanged. Kind of data set: PROTAC activity at CRBN/IDO1 in human U87 cells assessed as induction of IDO1 degradation at 100 nM at 0.5 uM pretreated with IFN-gamma for 24 hrs followed by compound addition and measured after 24 hrs in presence of MLN4924 by Western blotting analysis. Format: cell-based.
The target is the same in data set [13]. The data set is described as follows: PROTAC activity at CRBN/IDO1 in human U87 cells assessed as induction of IDO1 degradation by measuring remaining activity at 0.001 uM pretreated with IFN-gamma for 24 hrs followed by compound addition and measured after 24 hrs by Western blotting analysis (reference value: 100%). The format is cell-based. The procedure, abridged: as §1

The target is the same in data set [14]. The data set is described as follows: PROTAC activity at CRBN/IDO1 in human MDA-MB-231 cells assessed as induction of IDO1 degradation pretreated with IFN-gamma for 24 hrs followed by compound addition and measured after 24 hrs by Western blotting analysis. As to conditions: dose 50-100 nM. The format is cell-based. The procedure, abridged:
as §2

Data set [15] concerns Kelly. The data set is described as follows: Downregulation of SALL4 protein level in human Kelly cells at 1 uM incubated for 24 hrs by proteomics analysis. Format: functional, cell-based.
In data set [16] the target is T1, Protein cereblon/Indoleamine 2,3-dioxygenase 1. The data set is described as follows: PROTAC activity at CRBN/N-terminal HiBiT-tagged IDO1 (unknown origin) transfected in human U87 cells assessed as induction of IDO1 degradation pretreated with IFN-gamma for 24 hrs followed by compound addition and measured after 24 hrs by Nano-Glo HiBiT assay. Format: cell-based. The procedure, abridged:
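U87 cells carrying HiBiT knocked in by CRISPR/Cas9 at the IDO1 N-terminus, treated for 24 h. Degradation read as loss of luminescence. DC50 fitted from the lowest concentration up to maximal degradation, excluding hook-effect points; triplicate mean ± SD.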
(With HiBiT, luminescence reflects the tagged protein that the partner subunit can reach.)
Target sequence in this assay (P14902 whole entry): as the sequence (P14902 whole entry, looked up) above
Target sequence in this assay (Q96SW2 whole entry): as the sequence (Q96SW2 whole entry, looked up) above

The target is the same in data set [17]. Kind of data set: PROTAC activity at CRBN/IDO1 in human GBM43 cell assessed as induction of IDO1 degradation at 1 uM pretreated with IFN-gamma for 24 hrs followed by compound addition and measured after 24 hrs by Western blotting analysis (reference value: 100%). The format is cell-based. The procedure, abridged:
(§3)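 GBM43 patient-derived cells given an extended dose range of PROTAC for 24 h. Protein analysed by Western blot for IDO1, and IFNγ-induced IDO1 normalised to untreated samples. n = 3 independent experiments; data as mean ± SEM.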

The nature of data set [18]: Cmax in female C57BL/6J mouse brain at 50 mg/kg, ip by LC-MS/MS analysis. The format is ADME, organism-based.
For data set [19], the target named is T1, Protein cereblon/Indoleamine 2,3-dioxygenase 1. Kind of data set: PROTAC activity at CRBN/IDO1 in human GBM43 cell assessed as induction of IDO1 degradation at 3 uM pretreated with IFN-gamma for 24 hrs followed by compound addition and measured after 24 hrs by Western blotting analysis (reference value: 100%). Format: cell-based. The procedure, abridged:
as §3

Data set [20] has the same target. The data set is described as follows: PROTAC activity at CRBN/IDO1 in human GBM43 cell assessed as induction of IDO1 degradation at 0.03 uM pretreated with IFN-gamma for 24 hrs followed by compound addition and measured after 24 hrs by Western blotting analysis (reference value: 100%). The format is cell-based. The procedure, abridged: as §3
Data set [21] has the same target. The data set is described as follows: PROTAC activity at CRBN/IDO1 in human U87 cells assessed as induction of IDO1 degradation by measuring remaining activity at 1 uM pretreated with IFN-gamma for 24 hrs followed by compound addition and measured after 24 hrs by Western blotting analysis (reference value: 100%). The format is cell-based. The procedure, abridged:
as §1

Data set [22] deals with Indoleamine 2,3-dioxygenase 1 (Homo sapiens) (UniProt P14902). Kind of data set: Binding affinity to 6His-tagged recombinant IDO1 (unknown origin) assessed as binary complex formation by measuring half life by Biolayer Interferometry assay. For orientation: In BLI a coated tip is dipped into the sample, and binding shifts an interference pattern.
The subject of data set [23] is Kelly. Kind of data set: Downregulation of ADO protein level in human Kelly cells at 1 uM incubated for 24 hrs by proteomics analysis. Format: functional, cell-based.

The results in this text go back to ChEMBL document CHEMBL6153131, “Rational Design and Optimization of a Potent IDO1 Proteolysis Targeting Chimera (PROTAC)” (J Med Chem, 2025).

Activity calls are given as the source filed them. No cut-off for these calls is given here.

Indoleamine 2,3-dioxygenase 1 (Homo sapiens), sequence (P14902 whole entry, looked up): as the sequence (P14902 whole entry, looked up) above

Usually Emax stands for the greatest response seen or fitted, relative to the assay's reference. The term DC50 denotes the concentration giving 50% degradation. A word on the Cmax: it is the highest concentration seen after dosing. Take `C[C@@H](C(=O)Nc1cccc(OC2CCN(C(=O)CN3CCC(N4CCN(c5ccc6c(c5)C(=O)N(C5CCC(=O)NC5=O)C6=O)CC4)CC3)CC2)c1)[C@H]1CC[C@@H](c2ccnc3ccc(F)cc32)CC1` (stereo partly drawn): the Activity in [1] was 12%; in data set [3], “Dose-dependent-effect”; in [4], 35%; in data set [5], “Dose-dependent-effect”; in [6], 28%; in data set [7] it was “Dose-dependent-effect”. Also, the Activity entry is “Dose-dependent-effect” in [9]; 27% in data set [10]; “Dose-dependent-effect” in data set [11]; 83% in [13]; “Dose-dependent-effect” in data set [14]; 47% in data set [17]. Besides, the Activity was 77% in [19], 34% in data set [20] and 35% in data set [21]. The outcome in the data set with Kelly [2], in the data set on Kelly [15] and in the data set with Kelly [23] was Active. Besides, the Emax in [8] came out at 88%. The result in data set [12] was inactive. In data set [16], the DC50 was determined as 4.5 nM. The compound also came in with a Cmax in data set [18] of 0.1 µM. Further, the T1/2 in [22] is 38.6 s.
